Experimental data reported in ChEMBL document CHEMBL3407400, “Design, synthesis and biological evaluations of chirally pure 1,2,3,4-tertrahydroisoquinoline analogs as anti-cancer agents” (Eur J Med Chem, 2015).
Activity calls are given as the source filed them. The calls are words filed in the database; no cut-off is given here.

How the values were obtained:
DU-145 [1] = test: Cell cycle arrest in human DU145 cells assessed as S phase at 1 uM after 48 hrs by propidium iodide based flow cytometry (reference value: 1.65 %); assay type: functional
DU-145 [2] = test: Disruption of microtubule network in human DU145 cells at 50 uM after 48 hrs by immunohistochemistry analysis; assay type: cell-based
DU-145 [3] = test: Cell cycle arrest in human DU145 cells assessed as G0/G1 phase at 1 uM after 48 hrs by propidium iodide based flow cytometry (reference value: 79.15 %); assay type: functional
DU-145 [4] = test: Cell cycle arrest in human DU145 cells assessed as subG1 phase at 1 uM after 48 hrs by propidium iodide based flow cytometry (reference value: 9.36 %); assay type: functional
DU-145 [5] = test: Cell cycle arrest in human DU145 cells assessed as G2/M phase at 1 uM after 48 hrs by propidium iodide based flow cytometry (reference value: 6.75 %); assay type: functional
DU-145 [6] = test: Induction of apoptosis in human DU145 cells assessed as late apoptotic cells at 0.5 uM after 48 hrs by annexin V FITC/PI dual staining assay (reference value: 2.47 %); assay type: functional
A549 = test: Anticancer activity against human A549 cells after 48 hrs by MTT assay; assay type: functional, cell-based; conditions: A549, 48 h
How it was run: (§1)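 Cell lines held in DMEM or MEM with 10% FBS and antibiotic-antimycotic at 37 °C, 5% CO2. Cells seeded at 1 × 10⁴ per well in DMEM with 10% FBS and left 24 h. Compounds diluted in medium and added alongside vehicle control for 48 h. MTT (5 mg/mL) added for 4 h, formazan dissolved in DMSO, absorbance read at 570 nm.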

DU-145 [7] = test: Induction of apoptosis in human DU145 cells assessed as viable cells at 1 uM after 48 hrs by annexin V FITC/PI dual staining assay (reference value: 96.45 %); assay type: functional; conditions: DU-145, 48 h, read-out: Activity
HeLa = test: Anticancer activity against human HeLa cells after 48 hrs by MTT assay; assay type: functional, cell-based; how it was run: as §1
DU-145 [8] = test: Induction of apoptosis in human DU145 cells assessed as necrotic cells at 0.5 uM after 48 hrs by annexin V FITC/PI dual staining assay (reference value: 0.31 %); assay type: functional
DU-145 [9] = test: Induction of apoptosis in human DU145 cells assessed as DNA fragmentation at 0.5 uM after 48 hrs by agarose gel electrophoresis; assay type: functional, cell-based
How it was run: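 DU-145 cells (1 × 10⁶) seeded, then treated 24 h later for 48 h. Lysate cleared, then digested with SDS/RNase A (2 h, 56 °C) and proteinase K (2 h, 37 °C). DNA precipitated with ammonium acetate and ice-cold ethanol, dissolved in TE. Laddering resolved on 2% agarose.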

DU-145 [10] = test: Cell cycle arrest in human DU145 cells assessed as subG1 phase at 0.5 uM after 48 hrs by propidium iodide based flow cytometry (reference value: 9.36 %); assay type: functional
Tubulin = test: Inhibition of tubulin (unknown origin) polymerization by fluorescence assay; assay type: protein-complex assay, Homo sapiens
DU-145 [11] = test: Induction of apoptosis in human DU145 cells assessed as viable cells at 0.5 uM after 48 hrs by annexin V FITC/PI dual staining assay (reference value: 96.45 %); assay type: functional; conditions: DU-145, 48 h, read-out: Activity
DU-145 [12] = test: Induction of apoptosis in human DU145 cells assessed as late apoptotic cells at 1 uM after 48 hrs by annexin V FITC/PI dual staining assay (reference value: 2.47 %); assay type: functional
DU-145 [13] = test: Cell cycle arrest in human DU145 cells assessed as S phase at 0.5 uM after 48 hrs by propidium iodide based flow cytometry (reference value: 1.65 %); assay type: functional
DU-145 [14] = test: Anticancer activity against human DU145 cells after 48 hrs by MTT assay; assay type: functional, cell-based; conditions: DU-145, 48 h; how it was run: as §1
DU-145 [15] = test: Induction of apoptosis in human DU145 cells assessed as activation of caspase 3 at 0.5 to 1 uM after 48 hrs by fluorometric assay relative to control; assay type: functional
How it was run: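 DU-145 cells treated for 48 h. Fluorometric caspase-3 kit used: […] substrate added to cell lysate, 1 h at 37 °C. Fluorescence read at excitation 400 nm, emission 505 nm.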

DU-145 [16] = test: Induction of apoptosis in human DU145 cells assessed as up regulation of Bax at 0.5 uM after 48 hrs by Western blot analysis relative to control; assay type: functional, cell-based
DU-145 [17] = test: Induction of apoptosis in human DU145 cells assessed as early apoptotic cells at 1 uM after 48 hrs by annexin V FITC/PI dual staining assay (reference value: 0.77 %); assay type: functional
HepG2 = test: Anticancer activity against human HepG2 cells after 48 hrs by MTT assay; assay type: functional, cell-based; conditions: HepG2, 48 h; how it was run: as §1
DU-145 [18] = test: Induction of apoptosis in human DU145 cells assessed as down regulation of Bcl2 at 0.5 uM after 48 hrs by Western blot analysis relative to control; assay type: functional, cell-based
DU-145 [19] = test: Cell cycle arrest in human DU145 cells assessed as G0/G1 phase at 0.5 uM after 48 hrs by propidium iodide based flow cytometry (reference value: 79.15 %); assay type: functional
DU-145 [20] = test: Induction of apoptosis in human DU145 cells assessed as necrotic cells at 1 uM after 48 hrs by annexin V FITC/PI dual staining assay (reference value: 0.31 %); assay type: functional
MCF7 = test: Anticancer activity against human MCF7 cells after 48 hrs by MTT assay; assay type: functional, cell-based; conditions: MCF7, 48 h; how it was run: as §1
DU-145 [21] = test: Cell cycle arrest in human DU145 cells assessed as G2/M phase at 0.5 uM after 48 hrs by propidium iodide based flow cytometry (reference value: 6.75 %); assay type: functional
DU-145 [22] = test: Induction of apoptosis in human DU145 cells assessed as early apoptotic cells at 0.5 uM after 48 hrs by annexin V FITC/PI dual staining assay (reference value: 0.77 %); assay type: functional

SMILES: COC(=O)Nc1nc2cc(C(=O)c3cccs3)ccc2[nH]1 [NOCODAZOLE]
- Activity (DU-145 [1]): 0.86%
- Activity (DU-145 [2]): Active
- Activity (DU-145 [3]): 48.19%
- Activity (DU-145 [4]): 4.52%
- Activity (DU-145 [5]): 43.4%

SMILES: Cc1ccc(S(=O)(=O)N2CC(=O)N3Cc4ccccc4[C@@H](OCc4ccccc4)[C@@H]3C2)cc1
- Activity (DU-145 [6]): 6.47%
- IC50 (A549): 1.26 µM
- viability at 1 µM (DU-145 [7]): 65.6%
- Activity (DU-145 [1]): 0.9%
- IC50 (HeLa): 3.16 µM
- Activity (DU-145 [8]): 0.63%
- Activity (DU-145 [9]): Active
- Activity (DU-145 [10]): 8.22%
- IC50 (Tubulin): 1.68 µM
- viability at 0.5 µM (DU-145 [11]): 90.1%
- Activity (DU-145 [12]): 25.79%
- Activity (DU-145 [13]): 2.64%
- IC50 (DU-145 [14]): 0.72 µM
- fold change (FC) (DU-145 [15]): 3
- Activity (DU-145 [16]): Active
- Activity (DU-145 [2]): Active
- Activity (DU-145 [17]): 4.15%
- IC50 (HepG2): 0.87 µM
- Activity (DU-145 [18]): Active
- Activity (DU-145 [3]): 46.74%
- Activity (DU-145 [19]): 67.34%
- Activity (DU-145 [4]): 5.02%
- Activity (DU-145 [20]): 4.48%
- IC50 (MCF7): 2.51 µM
- Activity (DU-145 [21]): 17.68%
- Activity (DU-145 [22]): 2.79%
- Activity (DU-145 [5]): 44.17%

SMILES: COc1cc([C@@H]2c3cc4c(cc3[C@@H](O[C@@H]3O[C@@H]5CO[C@@H](C)O[C@H]5[C@H](O)[C@H]3O)[C@H]3COC(=O)[C@H]23)OCO4)cc(OC)c1O [ETOPOSIDE]
- IC50 (A549): 3.01 µM
- Activity (DU-145 [1]): 1.45%
- IC50 (HeLa): 3.23 µM
- IC50 (DU-145 [14]): 1.98 µM
- IC50 (HepG2): 2.45 µM
- Activity (DU-145 [3]): 48.84%
- Activity (DU-145 [4]): 7.13%
- IC50 (MCF7): 2.69 µM
- Activity (DU-145 [5]): 38.75%

SMILES: Cc1ccc(S(=O)(=O)NCC(=O)N2Cc3ccccc3[C@@H](OCc3ccccc3)[C@@H]2CO)cc1
- IC50 (A549): 6.03 µM
- IC50 (HeLa): 15.1 µM
- IC50 (DU-145 [14]): 3.8 µM
- IC50 (HepG2): 5.05 µM
- IC50 (MCF7): 11.5 µM

SMILES: CC#CC(=O)N1Cc2ccccc2[C@@H](OCc2ccccc2)[C@@H]1CO
- IC50 (A549): 9.33 µM
- IC50 (HeLa): 11.6 µM
- IC50 (DU-145 [14]): 6.16 µM
- IC50 (HepG2): 7.94 µM
- IC50 (MCF7): 18.6 µM

SMILES: Cc1ccc(S(=O)(=O)N[C@@H](Cc2ccccc2)C(=O)N2Cc3ccccc3[C@@H](OCc3ccccc3)[C@@H]2CO)cc1
- IC50 (A549): 6.91 µM
- IC50 (HeLa): 12.3 µM
- IC50 (DU-145 [14]): 1.26 µM
- IC50 (HepG2): 2.24 µM
- IC50 (MCF7): 8.71 µM

SMILES: Cc1ccc(S(=O)(=O)N[C@@H](C)C(=O)N2Cc3ccccc3[C@@H](OCc3ccccc3)[C@@H]2CO)cc1
- IC50 (A549): 7.37 µM
- IC50 (HeLa): 21 µM
- IC50 (DU-145 [14]): 4.67 µM
- IC50 (HepG2): 5.37 µM
- IC50 (MCF7): 14.8 µM

SMILES: COc1cccc(/C=C/C(=O)N2Cc3ccccc3[C@@H](OCc3ccccc3)[C@@H]2CO)c1OC
- IC50 (A549): 39.8 µM
- IC50 (HeLa): 32.8 µM
- IC50 (DU-145 [14]): 29.9 µM
- IC50 (HepG2): 31 µM
- IC50 (MCF7): 55.1 µM

SMILES: COc1cccc2c1C(=O)c1c(O)c3c(c(O)c1C2=O)C[C@@](O)(C(=O)CO)C[C@@H]3O[C@H]1C[C@H](N)[C@H](O)[C@H](C)O1 [DOXORUBICIN]
- IC50 (HeLa): 2.29 µM
- IC50 (DU-145 [14]): 1.3 µM

SMILES: COc1ccc(C(=O)N2Cc3ccccc3[C@@H](OCc3ccccc3)[C@@H]2CO)c(O)c1
- IC50 (A549): 6.46 µM
- IC50 (HeLa): 12.5 µM
- IC50 (DU-145 [14]): 9.77 µM
- IC50 (HepG2): 11.4 µM
- IC50 (MCF7): 21.8 µM

SMILES: Cc1ccc(S(=O)(=O)N[C@H](C(=O)N2Cc3ccccc3[C@@H](OCc3ccccc3)[C@@H]2CO)C(C)C)cc1
- IC50 (A549): 79.4 µM
- IC50 (HeLa): 92.6 µM
- IC50 (DU-145 [14]): 31.6 µM
- IC50 (HepG2): 32 µM
- IC50 (MCF7): 60.4 µM

SMILES: COc1cc(/C=C/C(=O)N2Cc3ccccc3[C@@H](OCc3ccccc3)[C@@H]2CO)ccc1O
- IC50 (A549): 63 µM
- IC50 (HeLa): 67.6 µM
- IC50 (DU-145 [14]): 41.3 µM
- IC50 (HepG2): 79.4 µM
- IC50 (MCF7): 37.3 µM

SMILES: O=C(/C=C/c1cccc(O)c1)N1Cc2ccccc2[C@@H](OCc2ccccc2)[C@@H]1CO
- IC50 (A549): 4.36 µM
- IC50 (HeLa): 15.8 µM
- IC50 (DU-145 [14]): 2.08 µM
- IC50 (HepG2): 2.82 µM
- IC50 (MCF7): 19.2 µM

SMILES: Cc1ccc(S(=O)(=O)Nc2ccccc2C(=O)N2Cc3ccccc3[C@@H](OCc3ccccc3)[C@@H]2CO)cc1
- IC50 (A549): 37.1 µM
- IC50 (HeLa): 56.3 µM
- IC50 (DU-145 [14]): 39.8 µM
- IC50 (HepG2): 57.5 µM
- IC50 (MCF7): 79.4 µM

SMILES: Cc1ccc(S(=O)(=O)N2C[C@H]3[C@H](OCc4ccccc4)c4ccccc4CN3C(=O)[C@@H]2Cc2ccccc2)cc1
- IC50 (A549): 13.7 µM
- IC50 (HeLa): 20.3 µM
- IC50 (DU-145 [14]): 7.41 µM
- IC50 (HepG2): 10.8 µM
- IC50 (MCF7): 17.6 µM

SMILES: O=C(/C=C/c1ccc(F)cc1)N1Cc2ccccc2[C@@H](OCc2ccccc2)[C@@H]1CO
- IC50 (A549): 32.3 µM
- IC50 (HeLa): 58.3 µM
- IC50 (DU-145 [14]): 29.3 µM
- IC50 (HepG2): 24.6 µM
- IC50 (MCF7): 57.3 µM

SMILES: O=C(/C=C/c1ccc([N+](=O)[O-])cc1)N1Cc2ccccc2[C@@H](OCc2ccccc2)[C@@H]1CO
- IC50 (A549): 5.62 µM
- IC50 (HeLa): 26.8 µM
- IC50 (DU-145 [14]): 4.07 µM
- IC50 (HepG2): 5.37 µM
- IC50 (MCF7): 24.4 µM

SMILES: O=C(/C=C/c1ccccc1)N1Cc2ccccc2[C@@H](OCc2ccccc2)[C@@H]1CO
- IC50 (A549): 25.1 µM
- IC50 (HeLa): 27.7 µM
- IC50 (DU-145 [14]): 12.9 µM
- IC50 (HepG2): 20.7 µM
- IC50 (MCF7): 39.8 µM
